Measurements from different studies.
Compare with care: the assays were run in different laboratories.
Matrix: plasma

C[C@H]1Oc2cc(cnc2N)-c2c(nn(C)c2C#N)CN(C)C(=O)c2ccc(F)cc21
Vd/F (male Sprague-Dawley rat; oral, 50 mg/kg, single dose): 19 L/kg

CCCc1nc2c(C)cc(-c3nc4ccccc4n3C)cc2n1Cc1ccc(-c2ccccc2C(=O)O)cc1
Vd/F (male Sprague-Dawley rat; oral, 8 mg/kg, single dose): 46.1 L/kg

Cc1cc(S(=O)(=O)NC2CC(N3CCN(CC4CCN(c5cccc6c5n(C)c(=O)n6C5CCC(=O)NC5=O)CC4)CC3)C2)ccc1Nc1ncc(C(F)(F)F)c(N2CCC[C@](C)(O)C2)n1 (stereo partly drawn)
Vd (rat; intravenous, 2 mg/kg): 10 L/kg

CNC(=O)c1cc(Oc2ccc(NC(=O)Nc3ccc(Cl)c(C(F)(F)F)c3)cc2)ccn1
Vd/F (male Sprague-Dawley rat; oral, 100 mg/kg, single dose): 112 L/kg

C1=C/COCc2cc(ccc2OCCN2CCCC2)Nc2nccc(n2)-c2cccc(c2)COC/1
Vd/F (male Sprague-Dawley rat; oral, 36 mg/kg): 192 L

CNS(=O)(=O)c1ccc(Nc2ncc(C(F)(F)F)c(N3CCC[C@](C)(O)C3)n2)c(C)c1
Vd (rat; intravenous, 2 mg/kg): 3 L/kg

Cc1nc(Nc2ncc(C(=O)Nc3c(C)cccc3Cl)s2)cc(N2CC[C@@H](O)C2)n1
Vd (male Sprague-Dawley rat; intravenous, 1 mg/kg): 0.9 L/kg

Cc1cc(S(=O)(=O)NC2CC(N3CC[C@@H](OC4CN(c5cccc6c5n(C)c(=O)n6C5CCC(=O)NC5=O)C4)[C@H](F)C3)C2)ccc1Nc1ncc(C(F)(F)F)c(N2CCC[C@](C)(O)C2)n1 (stereo partly drawn)
Vd (rat; intravenous, 2 mg/kg): 10 L/kg

CC(=O)O[C@@H]1CC[C@@]2(C)[C@@H](CC[C@]3(C)[C@@H]2C(=O)C=C2[C@@H]4[C@@H](C)[C@H](C)CC[C@]4(C)CC[C@]23C)[C@@]1(C)C(=O)O
Vd/F (female Wistar rat; oral, 1 mg/kg, single dose): 0.28 L/kg
